The record followed here is PubChem BioAssay.

Results filed as inconclusive are left out. Activity calls are given as the source filed them. Rule as the data show it, unless noted: active = percent of DMSO control GFP below about 86%; inactive = the rest, inconclusive results apart.

Assay [1] in a line: yeast TOR pathway RPL19A-GFP modulators, primary screen, cell-based, S. cerevisiae, multiplex flow cytometry (AID 1862).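 Also: lower values mimic rapamycin by blocking the RPL19A rise seen in DMSO cells.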 The note with it: S. cerevisiae RPL19A-GFP strain, flow cytometry fluorescence, 3 h; at 10 µM; stronger effect = lower value. (In general: A flow cytometer gives signals particle by particle.)
Assay [2] can be described thus: modulators of MEP2-GFP levels in yeast, primary screen, S. cerevisiae, multiplex flow cytometry (AID 1867;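 active = GFP response, as percent of the DMSO control, above the screen-wide mean plus 3 SD, about 139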;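 also: median GFP channel fluorescence of barcode-gated MEP2-GFP cells measured by flow cytometry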). The following applies: S. cerevisiae MEP2-GFP strain, 3 h, at 10 µM, stronger effect = higher value, 100% means same as DMSO wells.
Assay [3] in a line: modulators of CIT2-GFP expression in yeast, primary screen, S. cerevisiae, GFP fusion, multiplex flow cytometry (AID 1870;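 active = percent response above a set limit, the screen-wide mean plus 3 SD, cut at about 130% in these data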;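 also: barcoded CIT2-GFP strain pooled with four other GFP strains with rapamycin as positive control; median GFP fluorescence per well over plate mean of DMSO wells so 100% = DMSO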). The note with it: 3 h, at 10 µM, stronger effect = higher value.
A short description of assay [4]: modulators of LAP4-GFP expression in yeast, primary screen, S. cerevisiae, multiplex flow cytometry (AID 1873;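 active = GFP signal, as percent of the solvent control, above the screen mean plus 3 SD, about 149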). The following applies: 3 h, at 10 µM, stronger effect = higher value.
A short description of assay [5]: modulators of AGP1-GFP expression in yeast TOR pathway, primary screen, cell-based, multiplex flow cytometry, S. cerevisiae (AID 1887;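 active = GFP signal above the screen-wide mean plus 3 SD, that is over about 124.5% of the solvent control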;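 also: AGP1-GFP fusion strain of S. cerevisiae within a five-strain barcoded multiplex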). The following applies: 3 h, at 10 µM, stronger effect = higher value.
Assay [6] in a line: RPL19A-GFP modulators, yeast TOR pathway, confirmation, cell-based, S. cerevisiae, flow cytometry, cherry picks, mother/daughter gates (AID 2270;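 active = GFP response below 50% of the DMSO control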). The note with it: S. cerevisiae RPL19A-GFP strain, 3 h, at 10 µM, stronger effect = lower value, 100 = same GFP as DMSO wells.
Assay [7] can be described thus: LAP4-GFP expression modulators in yeast, confirmation, cell-based, cherry picks, flow cytometry, mother/daughter gates (AID 2271;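 active = GFP response above 150% of the DMSO control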;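 also: ratio of sample to DMSO plate mean so 100% equals DMSO level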). The following applies: S. cerevisiae LAP4-GFP strain, 3 h, at 10 µM, stronger effect = higher value, 100 means same as DMSO control. A digest of the protocol:
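Material – Alexa Fluor 633-labelled Saccharomyces cerevisiae GFP-fusion strain, single-plex · Incubation – compound exposure 3 h at 30 °C, end-over-end rotation · Measured by – GFP by flow cytometry · Measure – median GFP fluorescence as percent of plate-mean DMSO wells · Control set – positive rapamycin (400 ng/mL), negative DMSO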

Assay [8] in a line: modulators of MEP2-GFP levels in yeast, confirmation, S. cerevisiae, flow cytometry GFP, cherry picks (AID 2272;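 active = GFP response above 150% of the DMSO control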;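 also: ratio of well signal to plate DMSO mean so 100% equals DMSO level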). The following applies: S. cerevisiae MEP2-GFP strain, 3 h, at 10 µM, stronger effect = higher value.
The nature of assay [9]: modulators of CIT2-GFP expression in yeast, confirmation, S. cerevisiae, GFP fusion, cherry picks, mother/daughter gates (AID 2274;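 active = GFP response above 150% of the DMSO level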). The following applies: S. cerevisiae CIT2-GFP strain, flow cytometry, 3 h, at 10 µM, stronger effect = higher value.
The nature of assay [10]: inhibitors of CD8+ T cell-vesicle binding, pilot screen, LFA-1/ICAM-1 modulator project, MLPCN validation set, flow cytometry (AID 2523;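 active = response below a set limit, under 55% cells CD8-positive and vesicle-bound, and CD8 cells' 90th-percentile brightness under 279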;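 as to vesicle binding response: mean PE anti-B7-1 fluorescence of CD8+ cells relative to row control; 100% = QL9-loaded vesicles with DMSO vehicle in the same plate row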). The following applies: 2C mouse CD8+ T cells, at 7 µM, stronger effect = lower value; double positive events: measured here: CD8+/vesicle+ event percentage.
[11] abbreviates: measured here: daughter cell gate.
The mark [12] stands for this setting: measured here: mother cell gate.
Where [13] appears, read: measured here: daughter cell gate response.
The mark [14] stands for this setting: measured here: mother cell gate response.

Consider `COc1ccc(-c2noc(-c3ccccc3-c3ccccc3)n2)cc1`, for which, in assay [1], the percent of DMSO control GFP is 91.1% (inactive). Further, the GFP response vs DMSO in assay [2] was 142% (active); in [4], 81.4% (inactive); in assay [6], 95.6% (inactive); in assay [6] (setting [11]), 92.9%; in [6] (setting [12]) it was 96.8%; in [8] it was 107% (inactive). Further, the percent response of DMSO control in assay [3] is 114% (inactive). For the same compound, the GFP response, % of DMSO in assay [5] was 86.3% (inactive); in assay [9], 97.3% (inactive); in assay [9] (setting [11]) it was 97.4%; in assay [9] (setting [12]), 96.8%. For the same compound, the figures for the GFP response relative to DMSO in assay [7], in [7] (setting [13]) and in [7] (setting [14]) were 95.7% (inactive), 95.9% and 97.3%, respectively. This compound came in with a double positive events in [10] of 56.5%. Further, the vesicle binding response in [10] was 138% (inactive).

On to `O=C(O)Cc1ccc(-c2ccccc2)cc1`, for which the percent of DMSO control GFP in assay [1] was 89.4% (inactive). Also, the GFP response vs DMSO in assay [2] is 96.3% (inactive); in assay [4], 196% (active); in [6] it was 96.5% (inactive); in [6] (setting [11]) it was 93.3%; in assay [6] (setting [12]), 95.9%; in [8], 102% (inactive). Besides, in [3], the percent response of DMSO control is 65.4% (inactive). The GFP response, % of DMSO in [5] is 76.9% (inactive); in assay [9], 102% (inactive); in assay [9] (setting [11]), 91.5%; in [9] (setting [12]), 103%. The values for the GFP response relative to DMSO in assay [7], in [7] (setting [13]) and in [7] (setting [14]) were 115% (inactive), 116% and 114%, respectively. Also, the double positive events in assay [10] is 65.8%. Moreover, the vesicle binding response in assay [10] was 5570% (inactive).

Turning to `COc1ccc(-c2[nH]ncc2CN(CCO)Cc2cccs2)c(F)c1`, the percent of DMSO control GFP in assay [1] was 102% (inactive). Further, the GFP response vs DMSO in assay [2] is 105% (inactive); in assay [4] it was 99.1% (inactive); in [6], 96.8% (inactive); in assay [6] (setting [11]), 97.4%; in assay [6] (setting [12]), 98.4%; in assay [8], 100% (inactive). The percent response of DMSO control in [3] was 104% (inactive). The GFP response, % of DMSO is 105% (inactive) in assay [5], 99.7% (inactive) in assay [9], 103% in assay [9] (setting [11]) and 99.7% in assay [9] (setting [12]). Besides, the results for the GFP response relative to DMSO in assay [7], in assay [7] (setting [13]) and in [7] (setting [14]) were 94.1% (inactive), 94.4% and 94%, respectively. This compound had a double positive events in assay [10] of 62.7%. Also, in [10], the vesicle binding response was 142% (inactive).

As for `COc1ccc(C2=CC(=O)C=CC2=O)cc1`, in assay [1], the percent of DMSO control GFP was 84.7% (active). Moreover, the GFP response vs DMSO was 105% (inactive) in assay [2]; 144% (inactive) in [4]; 109% (inactive) in assay [6]; 114% in assay [6] (setting [11]); 104% in assay [6] (setting [12]); 117% (inactive) in assay [8]. In addition, the percent response of DMSO control in assay [3] is 68.5% (inactive). Moreover, the GFP response, % of DMSO in [5] is 91.9% (inactive); in [9] it was 108% (inactive); in assay [9] (setting [11]), 111%; in assay [9] (setting [12]) it was 103%. The GFP response relative to DMSO in assay [7] is 119% (inactive); in assay [7] (setting [13]) it was 120%; in assay [7] (setting [14]), 122%. The double positive events in [10] amounted to 64.5%. Moreover, in assay [10], the vesicle binding response was 146% (inactive).

For `O=C1ON=C(c2ccc(Cl)cc2)/C1=C/c1ccc(O)cc1`, the percent of DMSO control GFP in assay [1] was 108% (inactive). For the same compound, the GFP response vs DMSO in [2] is 95.2% (inactive); in assay [4], 98.2% (inactive); in assay [6], 101% (inactive); in [6] (setting [11]), 105%; in [6] (setting [12]), 96.8%; in [8], 100% (inactive). Besides, in assay [3], the percent response of DMSO control was 112% (inactive). In addition, the GFP response, % of DMSO in assay [5] is 87.4% (inactive); in [9], 111% (inactive); in assay [9] (setting [11]), 114%; in assay [9] (setting [12]) it was 104%. In addition, the GFP response relative to DMSO in assay [7] was 90.2% (inactive); in assay [7] (setting [13]), 95.6%; in [7] (setting [14]), 89%. The double positive events in assay [10] is 60.6%. In addition, the vesicle binding response in assay [10] is 94.3% (inactive).
